Experimental data as given in ChEMBL document CHEMBL1124062, “Structure-affinity relationships of arylquinolizines at alpha-adrenoceptors” (J Med Chem, 1988).

Legend:
[1] = Partition coefficient (logD) (octanol/phosphate buffer); assay type: physicochemical
Outline: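 Shake-flask partition between octanol and pH 7.4 phosphate buffer of ionic strength 0.1 as the aqueous phase. Compound level in each phase read by UV absorption.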

[2] = target: T1, Alpha-1A adrenergic receptor (Bos taurus, UniProt P18130); experiment: Affinity to alpha-1 adrenergic receptor by the displacement of [3H]-prazosin from calf cerebral cortex membranes; assay type: tissue-based
T1 sequence (P18130 whole entry): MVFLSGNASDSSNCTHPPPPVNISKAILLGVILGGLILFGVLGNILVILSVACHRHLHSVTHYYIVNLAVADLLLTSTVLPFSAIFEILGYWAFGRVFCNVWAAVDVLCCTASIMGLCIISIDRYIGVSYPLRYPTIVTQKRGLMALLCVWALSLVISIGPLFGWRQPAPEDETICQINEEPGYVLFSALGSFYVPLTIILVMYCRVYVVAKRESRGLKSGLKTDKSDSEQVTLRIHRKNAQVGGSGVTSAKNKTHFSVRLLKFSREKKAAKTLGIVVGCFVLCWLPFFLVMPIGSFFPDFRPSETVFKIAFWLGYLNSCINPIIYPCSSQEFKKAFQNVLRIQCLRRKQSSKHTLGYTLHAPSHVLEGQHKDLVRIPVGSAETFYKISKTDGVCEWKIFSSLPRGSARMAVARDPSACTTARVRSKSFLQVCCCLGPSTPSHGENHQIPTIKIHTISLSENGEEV
Outline: (§1)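 Membranes from calf cerebral cortex as the receptor source. Alpha1 sites labelled with [3H]prazosin and alpha2 sites with [3H]clonidine. Affinity measured as displacement of each radioligand.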

[3] = target: T2, Alpha-2A adrenergic receptor (Bos taurus, UniProt Q28838); experiment: Affinity to alpha-2 adrenergic receptor by the displacement of [3H]clonidine from calf cerebral cortex membranes; assay type: tissue-based; outline: as §1
T2 sequence (Q28838 whole entry): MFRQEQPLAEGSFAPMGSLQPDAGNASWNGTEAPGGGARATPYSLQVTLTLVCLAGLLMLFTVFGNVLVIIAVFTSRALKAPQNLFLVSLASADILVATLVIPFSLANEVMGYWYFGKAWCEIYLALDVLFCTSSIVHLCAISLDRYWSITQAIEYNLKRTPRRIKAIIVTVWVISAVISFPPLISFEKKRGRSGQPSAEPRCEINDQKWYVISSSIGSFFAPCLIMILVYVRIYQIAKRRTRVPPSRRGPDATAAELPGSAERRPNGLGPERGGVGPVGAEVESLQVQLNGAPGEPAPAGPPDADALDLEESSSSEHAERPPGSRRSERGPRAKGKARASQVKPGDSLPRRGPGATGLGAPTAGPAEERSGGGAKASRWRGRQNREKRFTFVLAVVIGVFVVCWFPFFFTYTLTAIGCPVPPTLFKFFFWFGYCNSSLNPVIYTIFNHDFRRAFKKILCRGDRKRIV

[4] = target: T1, Alpha-1A adrenergic receptor; experiment: Compound was evaluated for log 1/Ki at alpha-1 adrenergic receptor; conditions: read-out: Log 1/Ki (converted); outline: as §1
[5] = Selectivity expressed as the ratio of Ki of [3H]prazosin to Ki of [3H]-clonidine
[6] = target: T2, Alpha-2A adrenergic receptor; experiment: Compound was evaluated for log 1/Ki at alpha-2 adrenergic receptor; conditions: read-out: Log 1/Ki (converted); outline: as §1

Row | Structure (SMILES) | logD [1] | Ki [2] | Ki [3] | Ki [4] | Selectivity [5] | Ki [6]
1 | c1cnc2c(c1)CCN1CCCCC21 (stereo not drawn) | 0.39 | 3250 nM | 2000 nM | 3240 nM | 1.6 | 2000 nM
2 | c1cnc2[nH]c3c(c2c1)CCN1CCCCC31 (stereo not drawn) | 0.16 | 540 nM | 660 nM | 537 nM | 0.8 | 661 nM
3 | Nc1nc2c(s1)CCN1CCCCC21 (stereo not drawn) | 0.39 | 2800 nM | 350 nM | 2820 nM | 8 | 347 nM
4 | c1cc2c(s1)C1CCCCN1CC2 (stereo not drawn) | 1.51 | 1100 nM | 195 nM | 1100 nM | 5.6 | 195 nM
5 | c1ccc2c3c(oc2c1)C1CCCCN1CC3 (stereo not drawn) | 1.8 | 110 nM | 16.2 nM | 110 nM | 6.8 | 16.2 nM
6 | c1ccc2c3c(sc2c1)C1CCCCN1CC3 (stereo not drawn) | 2.09 | 16.1 nM | 4.3 nM | 16.2 nM | 3.7 | 4.27 nM
7 | c1[nH]nc2c1CCN1CCCCC21 (stereo not drawn) | 0.16 | 24000 nM | 9600 nM | 24000 nM | 2.5 | 9550 nM
8 | c1ccc2c3c([nH]c2c1)C1CCCCN1CC3 (stereo not drawn) | 1.83 | – | – | – | – | –
